Laboratory results reported in ChEMBL document CHEMBL4480454, “Parvifoline Derivatives as Tubulin Polymerization Inhibitors” (J Nat Prod, 2019).
Active and inactive are the calls of the source. The calls are words filed in the database; no cut-off is given here.

Key:
[1] = species on record: Sus scrofa; assay: Inhibition of porcine brain tubulin alpha/beta polymerization at 10 uM measured every minute for 90 mins relative to colchicine
[2] = species on record: Sus scrofa; assay: Inhibition of porcine brain tubulin alpha/beta polymerization at 50 uM measured every minute for 90 mins relative to colchicine
[3] = species on record: Sus scrofa; assay: Inhibition of porcine brain tubulin alpha/beta polymerization at 10 uM measured every minute for 60 mins relative to colchicine
In short: (§1)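 Turbidity assay with porcine brain α,β-tubulin (97%), final 2 mg/mL, in pH 6.9 buffer of 80.0 mM PIPES sesquisodium, 2.0 mM MgCl2, 0.5 mM EGTA and 1.0 mM GTP. Tubulin added at 0 °C to compound in DMSO, then A450 read every minute for 60 min at 37 °C. Time-zero reading subtracted. […] Triplicate; ANOVA with Tukey test.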

[4] = species on record: Sus scrofa; assay: Inhibition of porcine brain tubulin alpha/beta polymerization at 50 uM measured every minute for 60 mins relative to colchicine; in short: as §1
[5] = test system: HeLa; assay: Cytotoxicity against human HeLa cells assessed as reduction in cell viability after 72 hrs by SRB assay; type: functional, cell-based
[6] = test system: HCT-116; assay: Cytotoxicity against human HCT116 cells assessed as reduction in cell viability after 72 hrs by SRB assay; type: functional, cell-based; conditions: HCT-116, 72 h
[7] = species on record: Sus scrofa; assay: Competitive inhibition of colchicine binding to porcine brain tubulin alpha/beta polymerization at 10 to 50 uM preincubated for 30 mins followed by 50 uM colchicine addition and measured after 60 mins by fluorescence assay
In short: (§2)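 Porcine brain α,β-tubulin (97%) in general buffer pH 6.9 (80.0 mM PIPES sesquisodium, 2.0 mM MgCl2, 0.5 mM EGTA), no GTP, final 1 mg/mL, added at 0 °C to compound in DMSO (final 10, 20, 50 μM). […] DMSO control included.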

[8] = species on record: Sus scrofa; assay: Competitive inhibition of colchicine binding to porcine brain tubulin alpha/beta polymerization at 10 to 50 uM preincubated for 30 mins followed by 5 uM colchicine addition and measured after 60 mins by fluorescence assay; in short: as §2
[9] = species on record: Sus scrofa; assay: Induction of porcine brain tubulin alpha/beta polymerization at 10 uM measured every minute for 30 mins

Row | inhibition [1] [%] | inhibition [2] [%] | inhibition [3] [%] | inhibition [4] [%] | inhibition [7] | inhibition [8] | Activity [9] | SMILES | IC50 [5] [nM] | IC50 [6] [nM]
1 | 58.1 | 56.2 |  |  |  |  |  | C/C1=C/c2cc(C)c(O)cc2[C@H](C)CCC1 |  | 
2 | 2.1 | -5.7 | 9.2 | -3.4 |  |  |  | Cc1cc2c(cc1OC(=O)c1ccccc1)[C@@]1(C)CCC[C@H](C)[C@@H]2O1 |  | 
3 | 8.3 | 36.9 | 30.3 | 19.3 |  |  |  | Cc1cc2c(cc1O)[C@H](C)CCC[C@]1(C)O[C@H]21 |  | 
4 |  |  |  |  |  |  |  | COc1cc2c(c(OC)c1OC)-c1ccc(OC)c(=O)cc1[C@@H](NC(C)=O)CC2 [COLCHICINE] | 11 | 40
5 | 46.9 | 44.7 | 48.7 | 33.6 | Active | inactive |  | Cc1cc2c(cc1O)[C@H](C)CC[C@@H]1O[C@]1(C)C2 |  | 
6 | 51 | 66.7 | 24.4 | 54.6 | Active | inactive | Active | C/C1=C/CC[C@@H](C)c2cc(O)c(C)cc2C1 |  | 
7 | 47.9 | 42.2 | 30.3 | 10.9 |  |  |  | Cc1cc2c(cc1OC(=O)c1ccccc1)[C@H](C)CC[C@@H]1O[C@]1(C)C2 |  | 
8 | 97.9 | 78.5 | 89.9 | 51.8 | inactive | inactive |  | Cc1cc2c(cc1OC(=O)c1ccccc1)[C@H](C)CCC[C@]1(C)O[C@H]21 | 3300 | 5000
9 | 35.4 | 106 | 38.7 | 86.6 |  |  |  | C/C1=C/c2cc(C)c(OC(=O)c3ccccc3)cc2[C@H](C)CCC1 |  | 
10 |  | 46.9 | 26.1 | 76.9 |  |  |  | Cc1cc2c(cc1OC(=O)c1ccccc1)[C@@]1(C)CC[C@H](O1)[C@H](C)C2 |  | 
11 | 56.3 | 58.9 | 11.8 | 46.2 |  |  |  | C/C1=C/CC[C@@H](C)c2cc(OC(=O)c3ccccc3)c(C)cc2C1 |  | 

Row | SMILES | inhibition [1] [%] | inhibition [2] [%] | inhibition [3] [%] | inhibition [4] [%] | inhibition [7] | inhibition [8] | Activity [9] | IC50 [5] [nM] | IC50 [6] [nM]
12 | Cc1cc2c(cc1O)[C@@]1(C)CC[C@H](O1)[C@H](C)C2 | 43.7 | 67 | 40.2 | 66.3 |  |  |  |  | 
13 | Cc1cc2c(cc1O)[C@@]1(C)CCC[C@H](C)[C@@H]2O1 | 21.9 | 62.5 | 38.7 | 76.1 |  |  |  |  | 
